Test results published in ChEMBL document CHEMBL1799956, “Convergent synthesis and biological evaluation of 2-amino-4-(3',4',5'-trimethoxyphenyl)-5-aryl thiazoles as microtubule targeting agents” (J Med Chem, 2011).
Activity calls are given as the source filed them. The calls are words filed in the database; no cut-off is given here.

What was measured:
[1] = tested on: HeLa; assay: Induction of apoptosis in human HeLa cells assessed as reduction in p21 expression at 10 to 100 nM after 24 hrs by Western blot analysis
[2] = tested on: Jurkat; assay: Induction of apoptosis in human Jurkat cells assessed as multinucleation at 100 uM after 24 to 48 hrs using Giemsa's staining by microscopic analysis; type: functional, cell-based
How it was run: (§1)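 Giemsa staining, then light-microscope examination of cell morphology. HeLa and Jurkat cells were exposed to compound for 24 and 48 h. Magnification 60×.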

[3] = tested on: HeLa; assay: Induction of apoptosis in human HeLa cells assessed as increase in phospho-gammaH2AX expression at […] after 24 hrs by Western blot analysis; type: functional, cell-based
How it was run: (§2)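 HeLa treated for 24 or 48 h; whole-cell lysates run on SDS-PAGE and blotted for phospho-γH2AX (Ser139).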

[4] = Antiproliferative activity against human taxol-resistant A549-T12 cells assessed as growth inhibition after 72 hrs by MTT assay; type: functional, cell-based; conditions: A549, 72 h
[5] = tested on: Jurkat; assay: Induction of apoptosis in human Jurkat cells assessed as formation of large cytoplasmic vacuoles at 100 uM after 24 to 48 hrs using Giemsa's staining by microscopic analysis; type: functional, cell-based
How it was run: as §1

[6] = tested on: Jurkat; assay: Induction of apoptosis in human Jurkat cells assessed as formation of large cells at 100 uM after 24 to 48 hrs using Giemsa's staining by microscopic analysis; type: functional, cell-based
How it was run: as §1

[7] = tested on: K562; assay: Antiproliferative activity against human K562 cells assessed as growth inhibition after 72 hrs by MTT assay; type: functional, cell-based; conditions: K562, 72 h
[8] = tested on: HeLa; assay: Induction of apoptosis in human HeLa cells assessed as reduction in p53 expression at […] after 48 hrs by Western blot analysis; type: functional, cell-based
How it was run: (§3)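 Western blot of HeLa whole-cell lysates, separated by SDS-PAGE and probed with antibodies to p-γH2AX Ser139, p53 and p21waf/cip1. Cells were treated at the indicated concentrations for 24 or 48 h.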

[9] = tested on: MCF7; assay: Antiproliferative activity against human MCF7 cells assessed as growth inhibition after 72 hrs by MTT assay; type: functional, cell-based; conditions: MCF7, 72 h
[10] = tested on: HeLa; assay: Induction of apoptosis in human HeLa cells assessed activation of caspase 2 at 10 to 100 nM after 48 hrs by Western blot analysis
[11] = tested on: HeLa; assay: Induction of apoptosis in human HeLa cells assessed as multinucleation at 10 uM after 24 to 48 hrs using Giemsa's staining by microscopic analysis; type: functional, cell-based
How it was run: as §1

[12] = tested on: Jurkat; assay: Cell cycle arrest in human Jurkat cells assessed as decrease of cell population at S phase at 100 nM after 24 hrs using propidium iodide staining by flow cytometry; type: functional, cell-based
[13] = tested on: HeLa; assay: Induction of apoptosis in human HeLa cells assessed as reduction in p21 expression at […] after 48 hrs by Western blot analysis; type: functional, cell-based
How it was run: as §3

[14] = tested on: HeLa; assay: Induction of apoptosis in human HeLa cells assessed as cleavage of PARP at 10 to 100 nM by Western blotting; conditions: TDE = time-dependent effect
[15] = tested on: HeLa; assay: Induction of apoptosis in human HeLa cells assessed as formation of large cells at 10 uM after 24 to 48 hrs using Giemsa's staining by microscopic analysis; type: functional, cell-based
How it was run: (§4)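 HeLa treated 48 h, Giemsa stained and examined by light microscopy at 60× magnification.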

[16] = tested on: HeLa; assay: Induction of apoptosis in human HeLa cells assessed as reduction in p53 expression at […] after 24 hrs by Western blot analysis; type: functional, cell-based
How it was run: as §3

[17] = tested on: HeLa; assay: Induction of apoptosis in human HeLa cells assessed as decrease in Bax expression at […] after 48 hrs by Western blot analysis; type: functional, cell-based
How it was run: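 Treated HeLa whole-cell lysates separated by SDS-PAGE and immunoblotted for PARP cleavage, Bcl-2, Bax, pro-caspase-9 and pro-caspase-2.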

[18] = tested on: LoVo; assay: Antiproliferative activity against human LoVo cells assessed as growth inhibition after 72 hrs by MTT assay; type: functional, cell-based
[19] = tested on: Jurkat; assay: Induction of apoptosis in human Jurkat cells assessed as multinucleation at 10 uM after 24 to 48 hrs using Giemsa's staining by microscopic analysis; type: functional, cell-based
How it was run: as §1

[20] = tested on: HeLa; assay: Induction of apoptosis in human HeLa cells assessed as DNA condensation at 10 uM after 24 to 48 hrs using Giemsa's staining by microscopic analysis; type: functional, cell-based
How it was run: as §4

[21] = tested on: HeLa; assay: Cell cycle arrest in human HeLa cells assessed as increase of cell population at G2/M phase after 24 hrs using propidium iodide staining by flow cytometry; type: functional, cell-based
[22] = tested on: HeLa; assay: Induction of apoptosis in human HeLa cells assessed as increase in phospho-gammaH2AX expression at […] after 48 hrs by Western blot analysis; type: functional, cell-based
How it was run: as §2

[23] = target: T1, Tubulin (Homo sapiens) (UniProt P68371+Q9H4B7+P0DPH7+P68366+Q13509+Q71U36+P04350+Q3ZCM7+P07437+P68363+Q9BQE3+Q6PEY2+Q13885+Q9BVA1+Q9BUF5); assay: Induction of microtubule disassembly with spherical morphology in human HeLa cells at 10 nM after 24 hrs using DAPI-staining by fluorescence microscopy; type: cell-based
How it was run: (§5)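 HeLa cells were exposed to 10 or 100 nM compound for 24 or 48 h, then fixed. Microtubules were stained with FITC-conjugated anti-β-tubulin antibody and imaged by confocal/fluorescence microscopy at 60× magnification.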

[24] = tested on: HeLa; assay: Induction of cell cycle arrest at G2/M phase in human HeLa cells assessed as increase in cyclin B1 expression at 10 to 100 nM by Western blot analysis; type: functional, cell-based; conditions: TDE = time-dependent effect
How it was run: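 Immunoblot of HeLa lysates after 24 or 48 h of compound treatment at the indicated concentrations. Probed for cyclin B1, p-Cdc2 Y15 and Cdc25c. Slower-migrating Cdc25c bands were taken as a change in phosphorylation.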

[25] = tested on: CCRF-CEM; assay: Antiproliferative activity against human CEM cells assessed as growth inhibition after 72 hrs by MTT assay; type: functional, cell-based
[26] = target: T1, Tubulin (Homo sapiens); assay: Induction of microtubule disassembly in human HeLa cells assessed as complete loss of microtubules at 100 nM after 24 hrs using DAPI-staining by fluorescence microscopy; type: cell-based
How it was run: as §5

[27] = tested on: HeLa; assay: Induction of morphological changes in human HeLa cells assessed as appearance of giant interphase with multiple nuclei of different sizes at 10 nM after 24 hrs using phalloidintetramethylrhodamine B isothiocyanate staining by microscopy; type: functional, cell-based
How it was run: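 HeLa cells were incubated with compound for 24 h. F-actin was stained with a phalloidin–tetramethylrhodamine B isothiocyanate conjugate and nuclei were counterstained with DAPI. Cells were then examined by fluorescence microscopy.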

[28] = tested on: LoVo; assay: Fold resistance, ratio of IC50 for human doxorubicin-resistant LoVo cells overexpressing P-gp to IC50 for human LoVo cells; type: functional
How it was run: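 Fold resistance taken as the ratio of IC50 in the resistant line to IC50 in the parental line, each IC50 from dose-response curves of at least three independent experiments.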

[29] = organism: Bos taurus; assay: Displacement of [3H]colchicine from bovine brain tubulin at 5 uM
How it was run: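 [3H]colchicine binding inhibition with tubulin at 1 μM, [3H]colchicine at 5 μM and test compound at 5 μM.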

[30] = tested on: HeLa; assay: Induction of apoptosis in human HeLa cells assessed as increase in mitochondrial ROS production at 100 nM after 48 hrs using H2DCFDA staining by flow cytometry; type: functional, cell-based

IC50 [7]: 0.07 nM | IC50 [9]: 44 nM | IC50 [18]: 0.7 nM | Activity [23]: Active | IC50 [25]: 0.9 nM | Activity [26]: Active | inhibition [29]: 95%
Compound: CCOc1ccc(-c2sc(N)nc2-c2cc(OC)c(OC)c(OC)c2)cc1
Activity [1]: Active | Activity [2]: Active | Activity [3]: Active | IC50 [4]: 0.2 nM | Activity [5]: Active | Activity [6]: Active | Activity [8]: Active | Activity [10]: Active | Activity [11]: Active | Activity [12]: Active | Activity [13]: Active | Activity [14]: tde | Activity [15]: Active | Activity [16]: inactive | Activity [17]: Active | Activity [19]: Active | Activity [20]: Active | Activity [21]: Dose-dependent effect | Activity [22]: Active | Activity [24]: tde | Activity [27]: Active | Ratio IC50 [28]: 0.9 | Activity [30]: Active
